The subject of the data set is MS2 coat protein. As to the kind of experiment: apparent Kd, MS2 coat protein; higher = weaker binding; RNA-MaP array; FMN 200 µM where present. An outline of the steps:
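Designs were transcribed by stalled E. coli RNA polymerase on Illumina sequencing-chip clusters. They were titrated with SNAP-549-labelled MS2 coat protein from 0.7 or 1.5 nM, doubling to 3 µM, without and then with constant ligand. Buffer: 100 mM Tris-HCl pH 7.5, 80 mM KCl, 4 mM MgCl2, BSA, DTT, yeast tRNA, Tween-20. Green signal was normalised to red-channel RNA signal and control-cluster median Fmax. Apparent Kd is the median of filtered per-cluster binding-curve fits.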

The mark [1] stands for this setting: designed as: ON switch for flavin mononucleotide, no ligand.
The mark [2] stands for this setting: ligand present: flavin mononucleotide, designed as: ON switch for flavin mononucleotide.
Where [3] appears, read: designed as: OFF switch for flavin mononucleotide, no ligand.
The mark [4] stands for this setting: ligand present: flavin mononucleotide, designed as: OFF switch for flavin mononucleotide.

As a reminder, the apparent Kd is a dissociation constant that holds for the conditions of the assay. Turning to “ACAGAGGCUGACAUGAGGAUCACCCAUGUUAGAUUGUUAUGUCAGGAUAUUGUCUAGCAACUAGACAAGAAGGGACCCUCUGUG”, the “apparent Kd” value was 39.2 nM under setting [1] and 9.69 nM under setting [2].

With “GGAUAGGACAGAGGAUAUACGUGCUAGAGAUACUAGCAAAUAAUCCUUACAUGAGGAUCACCCAUGUAGAAGGCUGUCCUAUCG”, the “apparent Kd” value runs as follows: under setting [3], 20.2 nM; under setting [4], 48 nM.

As for “AAAGAGACAGGAUAUACAUGGGUGAUAAAAAUCAUGUAAAAACAUGAGGAUCACCCAUGUAGAAGGGUCUCAAA”, the “apparent Kd” value amounted to 26.9 nM under setting [3] and 22.8 nM under setting [4].

For the sequence “CAUGCACAUGAGGAUCACCCAUGUCAGGAUAUCUAUCAUAGCAUCGAAAGAUGCGGGUAGAGAAGGGACAACCC”, the “apparent Kd” value under setting [3] was 16.2 nM and the “apparent Kd” value under setting [4] came out at 16.4 nM.

Regarding “CUACGAACGAUAGGAUAUACUGAGGUUGAGUGGGUAGAAGGAUCGAUAGUGGAGAAGACAUGAGGAUCACCCAUGUUGUGGAUU”, the “apparent Kd” value is, setting by setting: under setting [1], 176 nM; under setting [2], 45.5 nM.

As to “GUACAACAUGAGGAUCACCCAUGUAUAUAUAUACGAGGAUAUGCAUGUACGAAAGUAUAUGCAGAAGGCGUUGUAC”, the “apparent Kd” value under setting [1] is 127 nM and the “apparent Kd” value under setting [2] worked out at 30.2 nM.

For “UUUACAUGAGGAUCACCCAUGUCUGUCACCCAUGUGUGCAAUCAGGAUAUGAUCUCAAGAAUGAAUUAGAAGGGAUAACAUGAG”, the “apparent Kd” value is 182 nM under setting [1] and 194 nM under setting [2].

Regarding “CUCUUGUGAGGAUAUGUAGGUUACGAGAGCAAAACGAACGGACAGAAGGUACAUGAGGAUCACCCAUGUGGGAU”, the “apparent Kd” value stood at 109 nM under setting [3] and 95.4 nM under setting [4].

Turning to “ACGCCUCCUGUUAGGAUAUGCAUCGGGCUUCCGCAGCAGAAGGAACAUGAGGAUCACCCAUGUCAAAUAAAAUC”, the “apparent Kd” value under setting [3] is 15.3 nM and the “apparent Kd” value under setting [4] came out at 94.4 nM.

On to “AUACUCAUGUAAGGAUAUGCAGCCGAAACGGCUGCAGAAGGUACUAAAAUACAUGAGGAUCACCCAUGUCUUUUUAAUUUAGAC”, for which the “apparent Kd” value came to 258 nM under setting [1] and 255 nM under setting [2].

Regarding “GGUGAGAGCAAGGAUAUGCAGAAGUGAGAAAGUGCAGAAGGUGCUACAUGAGGAUCACCCAUGUUGGAUGUGUU”, the “apparent Kd” value worked out at 37.1 nM under setting [3] and 49.1 nM under setting [4].

For “CCCAAGUCAGGAUAUGGAACACAGAGACAUCUCUGUGCCCACCAGAAGGGACAUGAGGAUCACCCAUGUGAUGA”, the “apparent Kd” value reads like this: under setting [3], 64.4 nM; under setting [4], 296 nM.

Regarding “AGCAAAAUAAGCAAGGAUAUGUAAUUUGGCACAUGAGGAUCACCCAUGUCAAUCCAUUUUUUUGAACAGAAGGUGCAUUUUUUUU”, the “apparent Kd” value by setting is: under setting [1], 38.2 nM; under setting [2], 32.1 nM.

Turning to “GUAAACCUAGGAUAUACAUGAGGAUCACCCAUGUAUUGAUCGUGCGGCUGUUCCGGAGGUAGAAGGAGGAACCU”, the “apparent Kd” value came to 20.7 nM under setting [3] and 34.2 nM under setting [4].

For “UGCAGACGAGGAUAUGAUCAAUAAUACAUGAGGAUCACCCAUGUAAUACUGAUCCAUGGAUCAGAAGGCGUCUGCU”, the “apparent Kd” value by setting is: under setting [3], 16.2 nM; under setting [4], 24.6 nM.

“ACUAGAUGAGGAUAUGCAUAUUUUCGUGUUCUUCUAGGUUAACAUGAGGAUCACCCAUGUAGAAGGCGUCUAUA”: the “apparent Kd” value reads like this: under setting [3], 19.7 nM; under setting [4], 35 nM.

Take “UAAAAUCAUGUAGGAUAUGCGUGGCGAAGCUAUGCAGAAGGACAUGAGGAUCACCCAUGUCUUACCUAGCGUACUAGGUUAAAG”: the “apparent Kd” value under setting [3] came to 19.7 nM and the “apparent Kd” value under setting [4] was found to be 107 nM.

For “ACUUUACGAGGAUAUACUGUCGGGCCUCGGGCGUCCAUGCGACAUGAGGAUCACCCAUGUAGAAGGCGUUUACU”, the “apparent Kd” value by setting is: under setting [3], 25.1 nM; under setting [4], 51.5 nM.

For “CGCGAACAGGCUAACAUGAGGAUCACCCAUGUGGACUCAUGGUAGGAUAUCGGGAAGGAGGAAACCGAGAAGGGCCGGUGAGCU”, the “apparent Kd” value is, setting by setting: under setting [1], 65.6 nM; under setting [2], 86.5 nM.

For “GCUUGUAGAGGAUAUACAAGGGCCUUAGCGAAUAACACCGCACAUGAGGAUCACCCAUGUAGAAGGCUACCACC”, the “apparent Kd” value under setting [3] was 15.6 nM and the “apparent Kd” value under setting [4] amounted to 77.6 nM.

In the case of “UGAUCUAUGUAGAAGGCCCAUAUCUAUAUUUAGGGAGGAUAUACAUGAGGAUCACCCAUGUAUAGAGCUAGUGGACUGGUCACC”, the “apparent Kd” value turned out to be 37.7 nM under setting [3] and 48.1 nM under setting [4].

Turning to “AACACGAGAGGUGUUGUCUAACCACAUGAGGAUCACCCAUGUAAGGAUAUCGCGGCUAUCGGCAUCGAGAAGGUACAGGGAGCA”, the “apparent Kd” value reads like this: under setting [3], 16.2 nM; under setting [4], 31.4 nM.

Regarding “GGAUGACAAAGUCAUCCAAUACGAACAUGAGGAUCACCCAUGUAGGAUAUGCUACAUGAGGAUCACCAGAAGGACAUGUGCCUU”, the “apparent Kd” value was 123 nM under setting [3] and 135 nM under setting [4].

For “AAAAAGUCAGGAUAUCGUAGAAAAAUAUAAAUAAGAAAGUACGAGAAGGGACAUGAGGAUCACCCAUGUAAAAA”, the “apparent Kd” value was 33.1 nM under setting [3] and 36.9 nM under setting [4].

In the case of “GUCAGCUCGUGAGGAUAUACAUCACUGCUUCGGCAGUGUAUUAAGAUCACAUGAGGAUCACCCAUGUAGAAGGCACGAGCUGAU”, the “apparent Kd” value is 42.5 nM under setting [3] and 620 nM under setting [4].

Regarding “CGUUUAUAUAUGGGUUUAUAUUAUGAGGAUAUCAAUAUUUAAUACAUGAGGAUCACCCAUGUUACUGAGAAGGCAUAAUUAACG”, the “apparent Kd” value under setting [2] amounted to 6.99 nM.

Turning to “AGGUAACAUGAGGAUCACCCAUGUCAGGAUAUCAGUAAGAUUAGAAUAGAGUAGAGGAUGAGAAGGGACUAUAU”, the “apparent Kd” value by setting is: under setting [3], 47 nM; under setting [4], 41.8 nM.

Take “UAUAUAUAAUAUAUUAACAUGAGGAUCACCCAUGUCGCUAGACAGGAUAUAUUUAAUUUUUUUAAGUAGAAGGGUCAUAUAAUU”: the “apparent Kd” value was found to be 68.3 nM under setting [1] and 80.9 nM under setting [2].

Consider “GGCGAACAGGCUAACAUGAGGAUCACCCAUGUGGACUCAUGGUAGGAUAUCGGGAAGGAGGAAACCGAGAAGGGCCGGUGAGCC”, for which the “apparent Kd” value runs as follows: under setting [1], 61 nM; under setting [2], 34.1 nM.

For “AGUUUGUGAGGAUAUCCAAUAUAUGACAUGAGGAUCACCCAUGUUUCCACUCGUACCUCCGGAGAAGGCACUGCGA”, the “apparent Kd” value by setting is: under setting [3], 21.5 nM; under setting [4], 22.9 nM.

Turning to “CACUCACAUGAGGAUCACCCAUGUCCUAGCAGGUCAGGAUAUAGCUCGGAUGCGUUGAGGCUAGAAGGGACAGGUU”, the “apparent Kd” value reads like this: under setting [1], 116 nM; under setting [2], 68.5 nM.

Consider “AGUACUACAGGAUAUACGAGGGAGGUCCACGUGACCCUUCUACAUGAGGAUCACCCAUGUAGAAGGGUAGUACA”, for which the “apparent Kd” value under setting [3] was 13.9 nM and the “apparent Kd” value under setting [4] was 13.9 nM.

Turning to “UCGAUGCUAGGAUAUACUUAUAAAACUACUGUAGAGUCUUCACAUGAGGAUCACCCAUGUAGAAGGAGCAUCUA”, the “apparent Kd” value came out at 20 nM under setting [3] and 16 nM under setting [4].

Turning to “GCGGCUCCUGACAUGAGGAUCACCCAUGUUUAAUUAUUAAAUCAGGAUAUCCUCUCGAAACGAGAGGAGAAGGGAUAAGCUGCU”, the “apparent Kd” value is 5.6 nM under setting [1] and 6.44 nM under setting [2].

“CAGUACUGAGGAUAUACAUGAGGAUCACCCAUGUGCUUUAGCUAGGAUACUAGCACUAGUAGAAGGCAGUACUG”: the “apparent Kd” value by setting is: under setting [3], 13.9 nM; under setting [4], 23.6 nM.

Regarding “AAAUUGGUAGAGGAUAUCGGAUAGGAUUUACUGCGAGAAGGCUGCACAUGAGGAUCACCCAUGUUCUGUUGCGA”, the “apparent Kd” value is, setting by setting: under setting [3], 25.1 nM; under setting [4], 26 nM.

For the sequence “GGUACCAACACAGGAUAUGCUUUCCUUUGGGAAGCAGAAGGGUGAAACAUGAGGAUCACCCAUGUGGUGCCAGGGCGUGAGCCC”, the “apparent Kd” value is, setting by setting: under setting [1], 1360 nM; under setting [2], 79.5 nM.

As to “CUGGAUCACGCAGGAUAUUACAUGAGGAUCACCCAUGUCAGAACUGCAAUAUCGUCUCCUCGUUGUGAGAAGGGCGGAAUCAUA”, the “apparent Kd” value was found to be 13.8 nM under setting [3] and 19.9 nM under setting [4].

As for “GUCAGCUCAUGAGGAUAUACAACACUGCUUCGGCAGUGUAUUAAGAUCACAUGAGGAUCACCCAUGUAGAAGGCACGAGCUGAU”, the “apparent Kd” value is, setting by setting: under setting [3], 12.9 nM; under setting [4], 258 nM.

As for “CAUGUCCUCACAGGAUAUGCACCACUUUGUGGUGCAGAAGGGUGGUUACAUGAGGAUCACCCAUGUGGACAUGAUAUAUUUAAU”, the “apparent Kd” value was 93.7 nM under setting [1] and 1150 nM under setting [2].

For the sequence “UGUUGUUCAGGAUAUGGUGUGUUCUACAUGAGGAUCACCCAUGUGGGUCCUGGUUUGGCGUCAGAAGGGAAUGUUG”, the “apparent Kd” value under setting [3] came out at 750 nM and the “apparent Kd” value under setting [4] came to 746 nM.

“ACACCGUCAGGAUAUUGGAAGACACCCAGGAGGGUGCCUUUCGAGAAGGGACAUGAGGAUCACCCAUGUGCAGU”: the “apparent Kd” value by setting is: under setting [3], 27.9 nM; under setting [4], 58.6 nM.

In the case of “AGUGGGCUAGGAUAUCGAUGAACUCACAUGAGGAUCACCCAUGUGUCUUUGGUGGGCGCACGAGAAGGAGUAAGAU”, the “apparent Kd” value turned out to be 40.4 nM under setting [3] and 43.3 nM under setting [4].

Regarding “UAUAUACAUGAGGAUCACCCAUGUAAGGAUAUGCUUUAUUAUUAUUAUUAUUAUUAUUGCAGAAGGUACAAUAU”, the “apparent Kd” value stood at 32 nM under setting [3] and 29.8 nM under setting [4].

With “GCCUUACCGGUCAGGAUAUACACCCGUCACUCCUUGUAGAAGGGACAUGAGGAUCACCCAUGUACAUUACAUUG”, the “apparent Kd” value was determined as 31.1 nM under setting [3] and 29.2 nM under setting [4].

On to “CUUUUGUGAGGAUAUCAGUAGUAAAUAAAUAAAAUUACUACUGAGAAGGCACAUGAGGAUCACCCAUGUUCCUU”, for which the “apparent Kd” value worked out at 14.7 nM under setting [3] and 28.4 nM under setting [4].

Consider “UUGUUGUGUGUAGGAUAUGCAUAUUAUUAUUAUGCAGAAGGACAUGAGGAUCACCCAUGUAUAUUAUUAUUAUAUAUUAUAUAU”, for which the “apparent Kd” value is, setting by setting: under setting [3], 31.1 nM; under setting [4], 36.6 nM.

Turning to “CCGACGAAAGUCGAACGAUGUAGCAGAAGGACAUGAGGAUCACCCAUGUCAGCUGUAACAGCCAUGUAGGAUAUGCUACAUCGG”, the “apparent Kd” value under setting [3] stood at 4.44 nM and the “apparent Kd” value under setting [4] worked out at 5.53 nM.

For “GGUAAGAUGCAGAAGGUGUUAGCUAGAGCUACGACAUGAGGAUCACCCAUGUACUAGAAACAGUACAAGGAUAUGCAUCUUACU”, the “apparent Kd” value under setting [1] was 18.9 nM and the “apparent Kd” value under setting [2] was 6.53 nM.

The record behind these values is the EternaBench riboswitch data.
